Measured values reported in paper PMC4926610 (Journal of natural products, 2016).
Entries after “also recorded” stand apart in the source; their conditions may differ.

Key:
[1] = isolated from Rhodotorula glutinis T-110; cited from earlier work
p97 (wt-p97) = p97 (wt-p97) (Homo sapiens, UniProt P55072); experiment: Malachite green assay for p97 ATPase activity; assay type: biochemical
How it was run: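 Hydrolysis started with 2.0 mM ATP at 37 °C. Aliquots taken at 2, 4, 6, 8 and 10 min were quenched in malachite green/ammonium molybdate/HCl/Tween 20 reagent. IC50 was taken from dose–response curves.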

p97 = p97 (Homo sapiens, UniProt P55072); assay type: biochemical; conditions: 100.0 μM compound, 1.0 μM p97, 6 h at 21 °C, then dialysis; Figure 6B
How it was run: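 Dialysed into assay buffer, fresh buffer 3 times every 2 h. ATPase started with 2.0 mM ATP; aliquots every 10 min up to 1 h into malachite green, citrate-quenched, OD660 converted to phosphate via standard curve, plotted against time.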

chaperonin GroEL = chaperonin GroEL (Escherichia coli, UniProt P0A6F5); experiment: Malachite green ATPase assay, GroEL; assay type: biochemical
[2] = target: N-ethylmaleimide sensitive factor (NSF) (Homo sapiens, UniProt P46459); experiment: Malachite green ATPase assay, NSF; assay type: biochemical
[3] = target: type I AAA+ chaperone ClpX (Escherichia coli, UniProt P0A6H1); experiment: Malachite green ATPase assay, ClpX; assay type: biochemical
[4] = test system: HEK293 cells stably expressing Ub^G76 VGFP; experiment: Ub^G76 VGFP ubiquitin fusion degradation; assay type: cell-based, human; conditions: 10.0, 20.0 and 50.0 μM
How it was run: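 Stable reporter HEK293 lines seeded at 2 × 10^6 cells in phenol-red free DMEM plus 10% FBS, grown 18 h at 37 °C under 5% CO2. Then treated with 10.0, 20.0 or 50.0 μM test compound (0.1% final DMSO). DMSO 0.1% negative control and MG132 10.0 μM positive control were included. GFP-positive cells counted by flow cytometry: 488 nm excitation, 530/30 emission, 10 000 events gated on FSC/SSC.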

p97-C209A = p97-C209A (Homo sapiens, UniProt P55072, C209A); experiment: biochemical
p97-cys0 = p97-cys0 (Homo sapiens, UniProt P55072); experiment: Malachite green ATPase assay, cysteineless p97; assay type: biochemical; conditions: Figure 6A
Sequence of p97-cys0 (P55072 2-806): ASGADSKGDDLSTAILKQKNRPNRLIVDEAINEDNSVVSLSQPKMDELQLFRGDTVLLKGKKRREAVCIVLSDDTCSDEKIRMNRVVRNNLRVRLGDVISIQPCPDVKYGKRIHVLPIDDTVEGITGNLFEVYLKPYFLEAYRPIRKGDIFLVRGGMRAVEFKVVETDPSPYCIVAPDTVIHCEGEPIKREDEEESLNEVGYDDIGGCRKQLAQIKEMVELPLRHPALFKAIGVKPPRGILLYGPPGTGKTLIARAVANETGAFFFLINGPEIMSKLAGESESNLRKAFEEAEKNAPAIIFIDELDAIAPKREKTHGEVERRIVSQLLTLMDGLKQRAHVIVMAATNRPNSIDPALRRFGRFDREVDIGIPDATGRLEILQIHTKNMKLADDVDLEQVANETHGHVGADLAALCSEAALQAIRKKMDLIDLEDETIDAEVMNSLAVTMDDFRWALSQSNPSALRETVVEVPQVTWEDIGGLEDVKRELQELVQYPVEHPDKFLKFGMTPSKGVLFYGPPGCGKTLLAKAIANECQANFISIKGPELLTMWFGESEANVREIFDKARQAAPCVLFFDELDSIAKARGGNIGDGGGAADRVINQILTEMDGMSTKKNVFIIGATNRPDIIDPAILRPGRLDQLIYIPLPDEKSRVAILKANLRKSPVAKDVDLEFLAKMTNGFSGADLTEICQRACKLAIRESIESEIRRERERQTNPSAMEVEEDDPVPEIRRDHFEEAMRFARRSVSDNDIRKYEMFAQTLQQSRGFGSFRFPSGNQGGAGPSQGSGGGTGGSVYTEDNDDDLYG

Sequence of p97 (wt-p97) (P55072 whole entry): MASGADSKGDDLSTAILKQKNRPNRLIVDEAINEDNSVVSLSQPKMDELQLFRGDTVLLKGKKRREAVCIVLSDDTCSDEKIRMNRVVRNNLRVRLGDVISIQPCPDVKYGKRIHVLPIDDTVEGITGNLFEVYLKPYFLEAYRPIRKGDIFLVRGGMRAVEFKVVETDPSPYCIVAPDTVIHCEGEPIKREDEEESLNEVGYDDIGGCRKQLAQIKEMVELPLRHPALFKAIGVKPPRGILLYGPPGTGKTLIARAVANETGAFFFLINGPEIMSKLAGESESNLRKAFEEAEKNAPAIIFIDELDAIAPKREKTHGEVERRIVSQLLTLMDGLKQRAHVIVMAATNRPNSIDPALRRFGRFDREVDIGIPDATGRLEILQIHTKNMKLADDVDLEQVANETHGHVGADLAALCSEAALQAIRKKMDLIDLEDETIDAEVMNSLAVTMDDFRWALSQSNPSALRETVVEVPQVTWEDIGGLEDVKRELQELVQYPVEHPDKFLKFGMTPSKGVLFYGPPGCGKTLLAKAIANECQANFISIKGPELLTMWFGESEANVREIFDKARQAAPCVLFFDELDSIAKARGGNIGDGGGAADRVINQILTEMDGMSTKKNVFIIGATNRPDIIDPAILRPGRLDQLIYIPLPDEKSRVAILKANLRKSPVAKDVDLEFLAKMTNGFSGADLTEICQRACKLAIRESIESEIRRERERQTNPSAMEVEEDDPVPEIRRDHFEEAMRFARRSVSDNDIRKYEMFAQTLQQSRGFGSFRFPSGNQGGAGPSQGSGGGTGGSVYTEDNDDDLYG
Sequence of p97 (P55072 whole entry): as above
Sequence of p97-C209A (P55072 whole entry C209A): as the sequence (P55072 whole entry) above, with C209A counted along it
Sequence of type I AAA+ chaperone ClpX (P0A6H1 whole entry, the tested form may be a part): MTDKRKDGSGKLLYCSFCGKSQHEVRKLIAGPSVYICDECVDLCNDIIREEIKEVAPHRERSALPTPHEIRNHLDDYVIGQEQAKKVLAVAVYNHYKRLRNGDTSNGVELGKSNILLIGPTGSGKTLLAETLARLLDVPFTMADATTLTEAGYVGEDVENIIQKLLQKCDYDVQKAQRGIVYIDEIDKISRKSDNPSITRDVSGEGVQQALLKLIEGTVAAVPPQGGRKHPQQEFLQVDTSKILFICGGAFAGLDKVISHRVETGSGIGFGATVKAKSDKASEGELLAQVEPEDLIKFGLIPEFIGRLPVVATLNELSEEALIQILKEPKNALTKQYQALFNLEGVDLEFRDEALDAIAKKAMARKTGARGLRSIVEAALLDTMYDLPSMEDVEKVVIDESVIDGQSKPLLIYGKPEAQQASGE
Sequence of N-ethylmaleimide sensitive factor (NSF) (P46459 whole entry, species assumed): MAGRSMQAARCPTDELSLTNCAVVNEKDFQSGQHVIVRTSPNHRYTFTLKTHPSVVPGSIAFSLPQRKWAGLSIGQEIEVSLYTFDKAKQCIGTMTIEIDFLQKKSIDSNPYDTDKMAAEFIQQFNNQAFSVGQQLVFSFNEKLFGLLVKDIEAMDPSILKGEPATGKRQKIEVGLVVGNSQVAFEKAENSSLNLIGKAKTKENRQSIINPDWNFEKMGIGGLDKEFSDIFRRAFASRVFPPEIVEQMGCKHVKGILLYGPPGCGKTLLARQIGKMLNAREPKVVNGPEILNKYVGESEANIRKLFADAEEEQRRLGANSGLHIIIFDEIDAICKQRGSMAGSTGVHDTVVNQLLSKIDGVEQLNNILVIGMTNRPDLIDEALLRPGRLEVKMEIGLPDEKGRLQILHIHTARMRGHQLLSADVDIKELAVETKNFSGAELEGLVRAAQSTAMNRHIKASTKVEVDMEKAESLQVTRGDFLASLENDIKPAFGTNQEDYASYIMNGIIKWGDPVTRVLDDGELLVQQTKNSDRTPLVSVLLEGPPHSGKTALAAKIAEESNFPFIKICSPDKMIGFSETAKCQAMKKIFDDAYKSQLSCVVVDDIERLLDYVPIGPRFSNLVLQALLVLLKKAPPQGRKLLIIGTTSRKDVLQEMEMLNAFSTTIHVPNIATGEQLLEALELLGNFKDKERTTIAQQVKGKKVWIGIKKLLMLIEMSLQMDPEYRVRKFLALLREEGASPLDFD
Sequence of chaperonin GroEL (P0A6F5 whole entry): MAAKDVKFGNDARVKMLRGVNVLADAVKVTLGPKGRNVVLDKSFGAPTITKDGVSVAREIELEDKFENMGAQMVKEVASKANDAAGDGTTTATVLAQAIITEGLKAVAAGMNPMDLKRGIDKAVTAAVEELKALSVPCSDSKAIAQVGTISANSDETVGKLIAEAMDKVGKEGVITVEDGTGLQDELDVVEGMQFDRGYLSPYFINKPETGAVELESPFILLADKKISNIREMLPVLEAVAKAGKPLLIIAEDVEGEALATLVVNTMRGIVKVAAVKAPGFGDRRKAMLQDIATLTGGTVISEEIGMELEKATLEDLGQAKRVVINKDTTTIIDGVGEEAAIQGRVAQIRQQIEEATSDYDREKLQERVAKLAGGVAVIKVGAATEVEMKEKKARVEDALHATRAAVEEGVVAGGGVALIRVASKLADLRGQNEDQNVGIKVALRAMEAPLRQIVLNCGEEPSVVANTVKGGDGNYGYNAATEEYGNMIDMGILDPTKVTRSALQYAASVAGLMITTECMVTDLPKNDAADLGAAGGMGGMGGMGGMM

For `CCCC=CC=C[C@@H]1C=C[C@@H](O)[C@H](O)[C@]12C(=O)OC(C)[C@@H]2O` (stereo partly drawn) [compound 1, (4R,5R,6R,9R,10R)-6-(hepta-1,3-dien)yl-4,9,10-trihydroxy-3-methyl-2-oxaspiro[4,5]dec-7-en-1-one], the “antibacterial activity (in words)” value [1] is given as “weakly active”.

In the case of `C=C1OC(=O)[C@@]2(C1=O)[C@H](/C=C/C=C/CCC)C=C[C@@H](OC(C)=O)[C@@H]2OC(C)=O` (single isomer, unassigned; isomer 5b) [5b, 9,10-Diacetyloxaspirol B Isomer 5b], the IC50 (p97 (wt-p97)) is reported as > 200 µM.

With `C=C1OC(=O)[C@]2(C1=O)[C@H](/C=C/C=C/CCC)C=C[C@@H](OC(C)=O)[C@@H]2OC(C)=O` (single isomer, unassigned; isomer 5a) [5a, 9,10-Diacetyloxaspirol B Isomer 5a] the IC50 (p97 (wt-p97)) was > 200 µM.

For `C[C@H]1CCC/C=C/C(=O)c2c(O)cc(O)cc2CC(=O)O1` [dehydrocurvularin, reference compound], the “inhibition of p97 ATPase after extensive dialysis (reversibility)” value (p97) was “continued inhibition even after extensive dialysis”.

For `C=C1OC(=O)C2(C1=O)[C@H](/C=C/C=C/CCC)C=C[C@@H](O)[C@@H]2O` (mixture of isomers) [compound 2, oxaspirol B], the IC50 (chaperonin GroEL) was > 200 µM, the IC50 [2] was > 200 µM and the IC50 [3] was > 200 µM. The “rescue of Ub^G76 VGFP reporter (number of GFP positive cells by FACS)” value [4] was “dose-dependent inhibition of GFP fluorescence loss; also recorded: rescued in the presence of 2 in a dose-dependent manner”, the IC50 (p97-C209A) was 18 ± 4.7 µM and the “effect of ATP concentration on IC50 of p97 inhibition” value (p97 (wt-p97); data not shown) was “no effect”. The “p97 ATPase inhibitory activity (in words)” value (p97 (wt-p97); malachite green-based ATPase assay) was “moderate; also recorded: showed activity”, the “inhibition of p97 ATPase after extensive dialysis (reversibility)” value (p97) was “No inhibition of p97 was evident after extensive dialysis; also recorded: p97 ATPase activity is restored” and the “activity against cysteine-less p97 variant Cys0 (in words)” value (p97-cys0) was “no activity”.
